Drawing on ChEMBL document CHEMBL4513216, “Probing the Open Global Health Chemical Diversity Library for Multistage-Active Starting Points for Next-Generation Antimalarials” (ACS Infect Dis, 2020), this text covers cytotoxicity for 97 molecules.

This series in a line: Toxicity liver stage against HepG2, at 10uM. More on the design: test concentration 10 uM, cell line HepG2-A16-CD81EGFP. Conditions: human, HepG2-A16-CD81EGFP cells; read-out: INHIBITION
It is filed as cell-based. In a few lines:
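Uninfected HepG2-A16-CD81EGFP cells, 3 × 10^3 per well, 1536-well, plated on prespotted compound at 10 μM final, parasite-free screening media added to match infected plates; puromycin 10 μM positive, DMSO 0.5% negative; run in parallel with 48 h PbLuc assay at 37 °C, 5% CO2; viability by CellTiter-Glo luminescence, normalized to controls.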
As to `O=C(O)c1ccccc1-c1cnc(Cn2c(=O)cc[nH]c2=O)s1`, the cytotoxicity at 10 µM was determined as 2.95%. In the case of `CCn1cc(NC(=O)NCC(c2cccs2)N(C)C)cn1` (configuration not stated), the cytotoxicity at 10 µM is -2.66%. As for `COc1cc(CNCC(O)c2ccc(F)cc2F)cc2c1OCO2` (configuration not stated), the cytotoxicity at 10 µM was -1.37%.

Regarding `CSCC(C)N(C)C(=O)c1nn(-c2ccc(F)cc2C)cc1O` (configuration not stated), the cytotoxicity at 10 µM amounted to 0.618%.

Turning to `CC(C)NS(=O)(=O)c1cc(C(=O)O)cc(-n2cc3c(n2)CCC3)c1`, the cytotoxicity at 10 µM came to 3.19%. Turning to `COc1ccc(CCNC(=O)NC2CCCC2)cc1OC`, the cytotoxicity at 10 µM is -10.9%.

Take `O=C(O)c1cn(CC2CCCN(c3nccc4occc34)C2)nn1` (configuration not stated): the cytotoxicity at 10 µM is -5.17%. Regarding `CCS(=O)(=O)CCCOc1nc(-c2ccccc2Cl)no1`, the cytotoxicity at 10 µM was -6.14%. Regarding `C1CCN(CCOC2CCNCC2)C1`, the cytotoxicity at 10 µM was determined as 6.59%. With `O=C(NC1CCCCC1)N1CCC(n2cc3[nH]cccc-3c2=O)CC1`, the cytotoxicity at 10 µM was -5.01%. Consider `CC(C)=CCN1C[C@@H]2CC[C@H]1CN(C(=O)c1ccc3nc[nH]c3c1)C2`, for which the cytotoxicity at 10 µM was -1.31%. Regarding `Cc1noc(C)c1S(=O)(=O)NC(=O)COc1cccc(C(C)C)c1`, the cytotoxicity at 10 µM is -10.7%. In the case of `CCC(CO)NCc1ccc(-c2ccc(Br)cc2)o1` (configuration not stated) it was -5%; in that of `NC(=O)C1(CCCc2ccccn2)CCCN(Cc2ncc[nH]2)C1` (configuration not stated), -0.00173%; in that of `CCc1nnsc1C(=O)N1CCCN(Cc2ccc(C)cc2)CC1`, -4.28%.

For the molecule `O=C(NCc1ccco1)[C@H]1C[C@H]2OCC[C@H]2N(C(=O)c2ccnnc2)C1`, the cytotoxicity at 10 µM was -10.3%.

With `CC[C@@H](Cn1ncc2ccccc2c1=O)NC(=O)c1cnc(C)cn1`, the cytotoxicity at 10 µM stood at 7.92%.

In the case of `O=C(CN1CCOC1=O)N1CCc2nnc(-c3ccccc3)n2CC1`, the cytotoxicity at 10 µM is -16.2%. Regarding `CCc1n[nH]c(C2CN(CCc3ccncc3)CCO2)n1` (configuration not stated), the cytotoxicity at 10 µM is 2.17%. In the case of `CN(CC(=O)NCc1cc2ccccc2o1)S(C)(=O)=O`, the cytotoxicity at 10 µM is 4.59%. `OCC(CO)N1CCC(c2nnc(Cn3ccnc3)n2C2CC2)CC1`: the cytotoxicity at 10 µM is -4.36%. On to `OC1(CN2CCCC2)CCCN(Cc2cnc(-c3ccccc3)nc2)C1` (configuration not stated), for which the cytotoxicity at 10 µM is -11.9%.

Take `CS(=O)(=O)c1snnc1C1CCN(Cc2ccc3nccnc3c2)CC1`: the cytotoxicity at 10 µM is -6.14%. Regarding `COc1ccnc(N(C)Cc2ccccc2OC(F)(F)F)n1`, the cytotoxicity at 10 µM is 6.15%. With `Cc1n[nH]c(C2CN(CC(=O)NCc3sccc3C)CCO2)n1` (configuration not stated), the cytotoxicity at 10 µM was -4.75%. The same measure for `CN(c1ccc(CNc2c(Cl)cccc2C#N)cc1)S(C)(=O)=O`: -66.9%; for `Cn1cc(NC(=O)CNC(=O)N2CCN(c3ccc(Cl)cc3)CC2)cn1`: 6.9%; for `COc1c(F)cc(NC(=O)N2CCC(CSC)C2)cc1F` (configuration not stated): 10.2%.

For `O=C(C1CCC1)N1CCO[C@H]2[C@H](OCCCn3cccn3)CC[C@@H]21`, the cytotoxicity at 10 µM was found to be 16.7%. As for `Cc1nn(C)c2cn(CC(=O)N3CCc4ccccc4C3)nc12`, the cytotoxicity at 10 µM is 8.41%. `Nc1ccc(C(=O)N2C[C@H]3CC[C@@H](C2)N(Cc2ccccc2)C3)cn1`: the cytotoxicity at 10 µM was -121%.

`CN1CCCC(CCC(=O)NCCCn2ncc3ccccc32)C1` (configuration not stated): the cytotoxicity at 10 µM worked out at 2.39%. In the case of `O=C(c1cnn2ccccc12)N1CCCC(OCc2ccccn2)C1` (configuration not stated), the cytotoxicity at 10 µM is -3.74%.

On to `CC(C)(C)n1ncc(NCc2ccccc2)c(Cl)c1=O`, for which the cytotoxicity at 10 µM came to 55.8%. On to `COc1cccc(CC(C)NC(=O)NC(C)C)c1` (configuration not stated), for which the cytotoxicity at 10 µM came to 4.72%. In the case of `CCn1cnnc1CNC(=O)NCC(C)(CC)N1CCOCC1` (configuration not stated), the cytotoxicity at 10 µM is -10.3%. The same measure for `CNc1cncc(C2CCCN2C(=O)Cn2c(=O)oc3ccccc32)n1` (configuration not stated): -6.14%; for `Cc1n[nH]c(C2CN(CCNC3CCCCC3)CCO2)n1` (configuration not stated): -8.29%; for `CCNC(=O)c1nc2c(s1)CCCN2S(C)(=O)=O`: -12.6%. `CCN(CC(=O)NC)C(=O)c1csc(Cc2ccccc2)n1`: the cytotoxicity at 10 µM is -5.66%.

For the molecule `CN(Cc1ccco1)C[C@H]1OC[C@@H]2CCN(Cc3nccs3)C[C@@H]21`, the cytotoxicity at 10 µM is -5.9%. `CN(CCn1cccn1)c1cc(C(F)(F)F)nc(-c2cccnc2)n1`: the cytotoxicity at 10 µM is -3.63%. With `Cc1cc(C(=O)NCC2CCC3(CC2)OCCO3)[nH]n1`, the cytotoxicity at 10 µM is -10.7%. In the case of `CC(Nc1cccc(COCc2ccco2)c1)C(=O)NC(N)=O` (configuration not stated), the cytotoxicity at 10 µM is -5.65%. As to `N#Cc1ccc(OCCNCCn2cccn2)cc1`, the cytotoxicity at 10 µM is -4.11%. With `COc1ccc(NC(=O)CNc2cccc3c2CCCC3)c(OC)c1`, the cytotoxicity at 10 µM was 16.5%. With `Cc1cc(N2CCCC(N(C)C)C2)n2nccc2n1` (configuration not stated), the cytotoxicity at 10 µM was -43.4%. The same measure for `CN(C)c1ccccc1CN1CCC(N2CCCC2=O)CC1`: 5.02%.

Turning to `CCOCC1CN(C(=O)Cc2ccccn2)Cc2c1cnn2C` (configuration not stated), the cytotoxicity at 10 µM was -72%. The same measure for `CC(C)N(C)Cc1cnc2n1CCN(Cc1cccc(C#N)c1)C2`: 7.48%; for `O=C([C@H]1COC[C@H]2CN(c3ncc(F)cn3)C[C@H]21)N1CCOCC1`: -5.58%. With `OCCOc1cc(F)ccc1NCc1nc(-c2ccoc2)no1`, the cytotoxicity at 10 µM was -46.9%. Turning to `CSc1ccc(-c2noc(CN(Cc3ccccc3)C(C)C)n2)cc1`, the cytotoxicity at 10 µM was found to be 3.88%.

In the case of `CCS(=O)(=O)N1CCC2(CN(c3ccsc3)C(=O)CN2C)C1` (configuration not stated), the cytotoxicity at 10 µM worked out at 7.31%.

With `Cc1csc(C(Cc2ccsc2)NC(=O)CN(C)Cc2ccccn2)n1` (configuration not stated), the cytotoxicity at 10 µM was found to be 0.258%. Consider `COc1ccc2[nH]nc(CN3CCN(Cc4cccc(F)c4)CC3)c2c1`, for which the cytotoxicity at 10 µM was -8.14%. For the molecule `CC(C)[C@H]1COC(=O)N1Cc1nnc(-c2ccccc2)o1`, the cytotoxicity at 10 µM came out at 0.537%. The same measure for `NS(=O)(=O)Cc1ccc(CNc2cncc(-n3cccn3)n2)cc1`: 6.1%; for `Cc1ccn2c(F)c(C(=O)N3CCC4(CCCN(C)C4=O)C3)nc2c1` (configuration not stated): 2.51%. As to `Cc1ccc(NC2CCN(C(=O)c3c(C)noc3C)CC2)nn1`, the cytotoxicity at 10 µM is -4.35%.

With `CNC(=O)c1cn(C)c(-c2nc3cc(NC(C)=O)ccc3n2C)c1OC`, the cytotoxicity at 10 µM is -42.5%. Turning to `CCNc1cc2c(nn1)CCN(C(=O)c1cc3c(s1)CCOC3)C2`, the cytotoxicity at 10 µM was -8.51%.

For `CCc1nc2n(n1)CCCC2NC(=O)Nc1cc(OC)ccc1C` (configuration not stated), the cytotoxicity at 10 µM was 12.7%.

For the molecule `OCCN1CCN(CC(O)c2cc(Cl)ccc2Cl)CC1` (configuration not stated), the cytotoxicity at 10 µM is -3.03%. As to `Cc1ccc(CN(CCCN2CCOCC2)Cc2cnc(C)n2C)o1`, the cytotoxicity at 10 µM was -24%.

`Cc1cccc2[nH]c(C3CCCN(Cc4ccccc4C(=O)O)C3)nc12` (configuration not stated): the cytotoxicity at 10 µM is 7.28%. `Cc1cnn(CC(=O)N2CCCN(Cc3cnn(C(C)C)c3)CC2)c1`: the cytotoxicity at 10 µM is -12.3%.

Consider `CC(C(=O)NCc1ccc(-n2cncn2)nc1)n1ccnc1` (configuration not stated), for which the cytotoxicity at 10 µM turned out to be 0.409%. As for `O=C1CSC(c2ccsc2)c2c(n(C3CCCC3)[nH]c2=O)N1` (configuration not stated), the cytotoxicity at 10 µM was -11.6%. `Cc1cc(NC(=O)CCn2cncn2)no1`: the cytotoxicity at 10 µM is 2.89%. For `Cc1nc(N)sc1C(=O)N1CCCC(COc2ccc(F)cc2)C1` (configuration not stated), the cytotoxicity at 10 µM is -143%.

As for `O=C(NCCN1CCOC1=O)c1cc(-c2ccccc2)on1`, the cytotoxicity at 10 µM was 12.3%. With `CC(=O)N1CCC(n2nccc2-c2cnc(N(C)CCO)nc2)CC1`, the cytotoxicity at 10 µM worked out at 5.47%.

Take `CCc1nnc(CN2CCN(C(=O)c3cc4ccccc4[nH]3)CC2)o1`: the cytotoxicity at 10 µM is -0.385%. As to `CNC(=O)COc1cccc(CNCc2c(C)noc2C)c1`, the cytotoxicity at 10 µM is -10.3%. Regarding `NC(=O)NC(CC(=O)N1CCc2sccc2C1)c1cccc(Br)c1` (configuration not stated), the cytotoxicity at 10 µM amounted to 3.43%. On to `CCc1ncncc1C(=O)N1CCCN(Cc2ccccc2C)CC1`, for which the cytotoxicity at 10 µM was 0.977%. The same measure for `CC(=O)Nc1nc(C(=O)NCc2ccc(OC(C)C)nc2)cs1`: -2.45%; for `Cc1cc(CN2CCc3cncnc3C2)no1`: 5.84%. Turning to `CC(C)CS(=O)(=O)CC(=O)NC(C)c1nnc2n1CCC2` (configuration not stated), the cytotoxicity at 10 µM was -19.1%. On to `O=C1OC2(CCN(CC3CCCO3)CC2)CN1CCc1ccccc1` (configuration not stated), for which the cytotoxicity at 10 µM is -6.21%.

For the molecule `Cc1cc(C)n(C2CN(CCc3ccccn3)C2)n1`, the cytotoxicity at 10 µM came out at 3.65%. Turning to `CC(c1cccc(O)c1)N(C)S(=O)(=O)c1cccnc1` (configuration not stated), the cytotoxicity at 10 µM came to 9.46%. With `Cc1nc(CN2CCC3(C2)CN(C(=O)c2conc2C)C3)cs1`, the cytotoxicity at 10 µM is -105%. On to `CS(=O)(=O)c1ccc(Cl)c(NC(=O)NCCC2=CCCCC2)c1`, for which the cytotoxicity at 10 µM was 0.0793%. As for `COCC(=O)NCc1cc(=O)n2c(n1)CN(Cc1ccoc1)CCC2`, the cytotoxicity at 10 µM was -124%. Regarding `Cn1ccnc1CC1CCCN(C(=O)Nc2cccn(C)c2=O)C1` (configuration not stated), the cytotoxicity at 10 µM was -4.79%. Consider `CNCc1ccc([C@@H]2CN(C(C)=O)C[C@H]2C(=O)N(C)C)cc1`, for which the cytotoxicity at 10 µM is 3%. Turning to `CC(C)N1CCCn2nc(C(=O)NCc3ccccc3F)cc2C1`, the cytotoxicity at 10 µM was -4.87%.

As to `COCCn1ccc2c(C(=O)NC3CN4CCC3CC4)cccc21` (configuration not stated), the cytotoxicity at 10 µM was -51.6%.

In the case of `N#Cc1cccc(CN2C[C@@H]3CN(c4ncccn4)C[C@@H]3C2)c1`, the cytotoxicity at 10 µM turned out to be 8.04%. In the case of `O=C(CCc1nc2cccnc2[nH]1)Nc1cccnc1`, the cytotoxicity at 10 µM came out at 2.92%. In the case of `CCNC(c1ccc(C)cc1)c1cccnc1` (configuration not stated) it was 0.533%; in that of `OCC1(Cc2ccc(Cl)cc2)CCN(Cc2ccccc2O)CC1`, -137%; in that of `Cn1ccc(C(=O)N2CCN(CCc3ccccc3)CC2)cc1=O`, 5.8%. For `O=C(CC1C=CCC1)Nc1ncn(CC(=O)N2CCCCCC2)n1` (configuration not stated), the cytotoxicity at 10 µM is -3.72%. In the case of `C[C@H]1C[C@H]2CN(Cc3ccccn3)CC[C@@H]2O1` it was -78.2%.
